Assay results reported in ChEMBL document CHEMBL1122584 (1984).
Peptide text beside a SMILES is read from it.

How the values were obtained:
Rattus norvegicus [1] = species: Rattus norvegicus; assay: Compound was evaluated for its glycogenolytic activity in normal male rats and the plasma glucose level was determined at 2 ug/100 g of body weight; type: functional, organism-based
Summary of the method: (§1)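 Groups of five, anesthetized with sodium pentobarbital (6–7 mg/100 g), given peptide in saline s.c. (0.5 mL) 30 min later. Jugular blood was drawn at 15 min into EDTA, and plasma glucose was measured by glucose oxidase. Mean ± SD, n = 5.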

Rattus norvegicus [2] = species: Rattus norvegicus; assay: (§2) Compound was evaluated for its glycogenolytic activity in normal male rats and the plasma glucose level was determined at 1 ug/100 g of body weight; type: functional, organism-based; summary of the method: as §1
Rattus norvegicus [3] = species: Rattus norvegicus; assay: Potency of glycogenolytic activity was reported by four point assay; type: functional
Rattus norvegicus [4] = species: Rattus norvegicus; assay: Compound was evaluated for its glycogenolytic activity in normal male rats and the plasma glucose level was determined at 4 ug/100 g of body weight; type: functional, organism-based
Summary of the method: as §1, with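 “Male Charles River CD rats (175–350 g), fed and kept at 24 ± 2 °C under a 0500–1900 h light cycle for at least 1 week. Groups” for “Groups”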

Rattus norvegicus [5] = species: Rattus norvegicus; assay: Compound was evaluated for its glycogenolytic activity in normal male rats and the plasma glucose level was determined at 12 ug/100 g of body weight; type: functional, organism-based
Summary of the method: as §1, with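 “Male Charles River CD rats (175–350 g), fed and kept at 24 ± 2 °C under a 0500–1900 h light cycle for at least 1 week. Groups” for “Groups”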

Rattus norvegicus [6] = species: Rattus norvegicus; assay: Compound was evaluated for its glycogenolytic activity in normal male rats and the plasma glucose level was determined at 6 ug/100 g of body weight; type: functional, organism-based
Summary of the method: as §1, with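 “Male Charles River CD rats (175–350 g), fed and kept at 24 ± 2 °C under a 0500–1900 h light cycle for at least 1 week. Groups” for “Groups”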

Rattus norvegicus [7] = species: Rattus norvegicus; assay: as §2; type: functional, organism-based; remark: listed apart in the source
Summary of the method: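 Male Charles River CD rats (175–350 g), fed, anesthetized with sodium pentobarbital (6–7 mg/100 g), dosed subcutaneously 30 min later with peptide in saline (0.5 mL, gelatin-coated syringes), groups of five. Jugular blood drawn exactly 15 min post-injection into EDTA, and plasma glucose measured by glucose oxidase. Values are mean ± SD, n = 5.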

Rattus norvegicus [8] = species: Rattus norvegicus; assay: potency of glycogenolytic activity was reported by four point assay.; type: functional, organism-based
Rattus norvegicus [9] = species: Rattus norvegicus; assay: Compound was evaluated for its glycogenolytic activity in normal male rats and the plasma glucose level was determined at 0.5 ug/100 g of body weight; type: functional, organism-based

CSCC[C@H](NC(=O)[C@H](CC(C)C)NC(=O)[C@H](Cc1c[nH]c2ccccc12)NC(=O)[C@H](CCC(N)=O)NC(=O)[C@@H](NC(=O)[C@H](Cc1ccccc1)NC(=O)[C@H](CC(=O)O)NC(=O)[C@H](CCC(N)=O)NC(=O)[C@H](C)NC(=O)[C@H](CCCN=C(N)N)NC(=O)[C@H](CCCN=C(N)N)NC(=O)[C@H](CO)NC(=O)[C@H](CC(=O)O)NC(=O)[C@H](CC(C)C)NC(=O)[C@H](Cc1ccc(O)cc1)NC(=O)[C@H](CCCN=C(N)N)NC(=O)[C@H](CO)NC(=O)[C@H](Cc1ccc(O)cc1)NC(=O)[C@H](CC(=O)O)NC(=O)[C@H](CO)NC(=O)[C@@H](NC(=O)[C@H](Cc1ccccc1)NC(=O)[C@@H](NC(=O)[C@@H](C)NC(=O)[C@H](CCC(N)=O)NC(=O)[C@H](CO)NC(=O)[C@@H](N)Cc1c[nH]cn1)[C@@H](C)O)[C@@H](C)O)C(C)C)C(=O)N[C@@H](CC(N)=O)C(=O)N[C@H](C(=O)O)[C@@H](C)O
Plasma glucose (Rattus norvegicus [1]): 198 mg 100ml-1 | Plasma glucose (Rattus norvegicus [2]): 174 mg 100ml-1 | Potency (Rattus norvegicus [3]): 44%

CSCC[C@H](NC(=O)[C@H](CC(C)C)NC(=O)[C@H](Cc1c[nH]c2ccccc12)NC(=O)[C@H](CCC(N)=O)NC(=O)[C@@H](NC(=O)[C@H](Cc1ccccc1)NC(=O)[C@H](CC(=O)O)NC(=O)[C@H](CCC(N)=O)NC(=O)[C@H](C)NC(=O)[C@H](CCCN=C(N)N)NC(=O)[C@H](CCCN=C(N)N)NC(=O)[C@H](CO)NC(=O)[C@H](CC(=O)O)NC(=O)[C@H](CC(C)C)NC(=O)[C@H](Cc1ccc(O)cc1)NC(=O)[C@H](CCCN=C(N)N)NC(=O)[C@H](CO)NC(=O)[C@H](Cc1ccc(O)cc1)NC(=O)[C@H](CC(=O)O)NC(=O)[C@H](CO)NC(=O)[C@@H](NC(=O)[C@H](Cc1ccccc1)NC(=O)[C@@H](NC(=O)[C@@H](C)NC(=O)[C@H](CCC(N)=O)NC(=O)[C@H](CO)NC(=O)[C@H](N)Cc1ccc(Cl)cc1)[C@@H](C)O)[C@@H](C)O)C(C)C)C(=O)N[C@@H](CC(N)=O)C(=O)N[C@H](C(=O)O)[C@@H](C)O
Plasma glucose (Rattus norvegicus [1]): 158 mg 100ml-1 | Plasma glucose (Rattus norvegicus [4]): 176 mg 100ml-1 | Potency (Rattus norvegicus [3]): 9%

CSCC[C@H](NC(=O)[C@H](CC(C)C)NC(=O)[C@H](Cc1c[nH]c2ccccc12)NC(=O)[C@H](CCC(N)=O)NC(=O)[C@@H](NC(=O)[C@H](Cc1ccccc1)NC(=O)[C@H](CC(=O)O)NC(=O)[C@H](CCC(N)=O)NC(=O)[C@H](C)NC(=O)[C@H](CCCN=C(N)N)NC(=O)[C@H](CCCN=C(N)N)NC(=O)[C@H](CO)NC(=O)[C@H](CC(=O)O)NC(=O)[C@H](CC(C)C)NC(=O)[C@H](Cc1ccc(O)cc1)NC(=O)[C@H](CCCN=C(N)N)NC(=O)[C@H](CO)NC(=O)[C@H](Cc1ccc(O)cc1)NC(=O)[C@H](CC(=O)O)NC(=O)[C@H](CO)NC(=O)[C@@H](NC(=O)[C@H](Cc1ccccc1)NC(=O)[C@@H](NC(=O)CNC(=O)[C@H](CCC(N)=O)NC(=O)[C@H](CO)NC(=O)[C@@H](N)Cc1ccccc1)[C@@H](C)O)[C@@H](C)O)C(C)C)C(=O)N[C@@H](CC(N)=O)C(=O)N[C@H](C(=O)O)[C@@H](C)O (H-FSQGTFTSDYSRYLDSRRAQDFVQWLMNT-OH)
Plasma glucose (Rattus norvegicus [1]): 183 mg 100ml-1 | Plasma glucose (Rattus norvegicus [2]): 161 mg 100ml-1 | Potency (Rattus norvegicus [3]): 31%

CSCC[C@H](NC(=O)[C@H](CC(C)C)NC(=O)[C@H](Cc1c[nH]c2ccccc12)NC(=O)[C@H](CCC(N)=O)NC(=O)[C@@H](NC(=O)[C@H](Cc1ccccc1)NC(=O)[C@H](CC(=O)O)NC(=O)[C@H](CCC(N)=O)NC(=O)[C@H](C)NC(=O)[C@H](CCCN=C(N)N)NC(=O)[C@H](CCCN=C(N)N)NC(=O)[C@H](CO)NC(=O)[C@H](CC(=O)O)NC(=O)[C@H](CC(C)C)NC(=O)[C@H](Cc1ccc(O)cc1)NC(=O)[C@H](CCCN=C(N)N)NC(=O)[C@H](CO)NC(=O)[C@H](Cc1ccc(O)cc1)NC(=O)[C@H](CC(=O)O)NC(=O)[C@H](CO)NC(=O)[C@@H](NC(=O)[C@H](Cc1ccccc1)NC(=O)[C@@H](NC(=O)CNC(=O)[C@H](CCC(N)=O)NC(=O)[C@@H](N)CO)[C@@H](C)O)[C@@H](C)O)C(C)C)C(=O)N[C@@H](CC(N)=O)C(=O)N[C@H](C(=O)O)[C@@H](C)O (H-SQGTFTSDYSRYLDSRRAQDFVQWLMNT-OH)
Plasma glucose (Rattus norvegicus [5]): 186 mg 100ml-1 | Plasma glucose (Rattus norvegicus [6]): 165 mg 100ml-1 | Potency (Rattus norvegicus [3]): 4%

GLUCAGON
Plasma glucose (Rattus norvegicus [7]): 213 mg 100ml-1 [middle of 5 runs] | Potency (Rattus norvegicus [8]): 100% | Plasma glucose (Rattus norvegicus [9]): 186 mg 100ml-1 [middle of 4 runs] | Potency (Rattus norvegicus [3]): 100%
